Among the data in ChEMBL document CHEMBL4414668, “Phallusialides A-E, Pyrrole-Derived Alkaloids Discovered from a Marine-Derived Micromonospora sp. Bacterium Using MS-Based Metabolomics Approaches” (2019) are MIC and Activity values, retold here.

The subject of test [1] is Staphylococcus aureus. As to the kind of experiment: Antibacterial activity against methicillin-resistant Staphylococcus aureus ATCC 33591 incubated for 18 hrs by dilution antimicrobial susceptibility test. As to conditions: ATCC 33591, 18 h.
In test [2] the test system is Escherichia coli. As to the kind of experiment: Antibacterial activity against Escherichia coli ATCC 25922 at 256 ug/ml incubated for 18 hrs by dilution antimicrobial susceptibility test. In kind it is functional, organism-based. The method in brief:
(§1)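 Dilution susceptibility test for aerobic bacteria. Compounds in DMSO, serially diluted to 10 concentrations (0.5–256 μg/mL), tested in triplicate. Positive controls were vancomycin for MRSA ATCC 33591 and gentamicin for E. coli ATCC 25922. Each plate carried six untreated media controls. Incubation was 35 °C for 18 h. MIC was read as the lowest concentration with no visible bacterial growth.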

Test [3] has as its system Staphylococcus aureus. As to the kind of experiment: Antibacterial activity against methicillin-resistant Staphylococcus aureus ATCC 33591 at 256 ug/ml incubated for 18 hrs by dilution antimicrobial susceptibility test.
Test [4] relates to Escherichia coli. As to the kind of experiment: Antibacterial activity against Escherichia coli ATCC 25922 incubated for 18 hrs by dilution antimicrobial susceptibility test. In kind it is functional. A digest of the protocol: as §1

Values after ≈ are worked out from the molar mass of the structure shown. Active and inactive are the calls of the source. The rule behind the calls is not given here.

The MIC is the lowest concentration found to suppress growth. Compound `CN[C@H](CC(C)C)C(=O)N[C@H]1C(=O)N[C@@H](CC(N)=O)C(=O)N[C@H]2C(=O)N[C@H]3C(=O)N[C@H](C(=O)N[C@H](C(=O)O)c4cc(O)cc(O)c4-c4cc3ccc4O)[C@H](O)c3ccc(c(Cl)c3)Oc3cc2cc(c3O[C@@H]2O[C@H](CO)[C@@H](O)[C@H](O)[C@H]2O[C@H]2C[C@](C)(N)[C@H](O)[C@H](C)O2)Oc2ccc(cc2Cl)[C@H]1O` [VANCOMYCIN] came in with an MIC with Staphylococcus aureus [1] of 0.25 µg/mL (≈ 0.173 µM).

Regarding `C[C@@H]1O[C@@H](O)C[C@@](C)(N)[C@H]1O[C@H]1CC[C@H](OC(=O)c2ccc[nH]2)[C@@H](C)O1`, the result in the test on Escherichia coli [2] and in the test on Staphylococcus aureus [3] was inactive.

As to `C[C@@H]1O[C@H](O)C[C@@](C)(NC(=O)CCC(=O)O)[C@H]1O[C@@H]1C[C@@](C)(N)[C@@H](O[C@H]2CC[C@H](OC(=O)c3cc(Cl)c[nH]3)[C@@H](C)O2)[C@H](C)O1`, the result in the test on Escherichia coli [2] and with Staphylococcus aureus [3] was inactive.

Consider `C[C@@H]1O[C@@H](O)C[C@@](C)(N)[C@H]1O[C@H]1CC[C@H](OC(=O)c2cc(Br)c[nH]2)[C@@H](C)O1`, for which the MIC was 64 µg/mL (≈ 143 µM) with Escherichia coli [4] (ATCC 25922, 18 h) and 32 µg/mL (≈ 71.5 µM) against Staphylococcus aureus [1].

In the case of `C[C@@H]1O[C@@H](O)C[C@@](C)(N)[C@H]1O[C@H]1CC[C@H](OC(=O)c2cc(Cl)c[nH]2)[C@@H](C)O1`, the minimal inhibitory concentration (MIC) stood at 64 µg/mL (≈ 159 µM) in the test on Escherichia coli [4] (ATCC 25922, 18 h) and 32 µg/mL (≈ 79.4 µM) in the test on Staphylococcus aureus [1].

As to GENTAMICIN, inhibition of growth against Escherichia coli [4] (MIC) required 4 µg/mL.

Take `C[C@@H]1O[C@H](O[C@H]2CC[C@H](O)O[C@@H]2C)C[C@@](C)(N)[C@H]1O[C@H]1CC[C@H](OC(=O)c2cc(Cl)c[nH]2)[C@@H](C)O1`: the result with Escherichia coli [2] and with Staphylococcus aureus [3] was inactive.
